Results as given in PMC4575845 (Journal of biomolecular screening, 2015).
≈ marks a conversion by molar mass, not a printed value. Entries after “also recorded” stand apart in the source; their conditions may differ.

Key:
[1] = target: T1, P. aeruginosa GluRS (Pseudomonas aeruginosa, UniProt Q9XCL6); assay: SPA-based tRNA aminoacylation assay; assay type: biochemical
T1 sequence (Q9XCL6 1-494): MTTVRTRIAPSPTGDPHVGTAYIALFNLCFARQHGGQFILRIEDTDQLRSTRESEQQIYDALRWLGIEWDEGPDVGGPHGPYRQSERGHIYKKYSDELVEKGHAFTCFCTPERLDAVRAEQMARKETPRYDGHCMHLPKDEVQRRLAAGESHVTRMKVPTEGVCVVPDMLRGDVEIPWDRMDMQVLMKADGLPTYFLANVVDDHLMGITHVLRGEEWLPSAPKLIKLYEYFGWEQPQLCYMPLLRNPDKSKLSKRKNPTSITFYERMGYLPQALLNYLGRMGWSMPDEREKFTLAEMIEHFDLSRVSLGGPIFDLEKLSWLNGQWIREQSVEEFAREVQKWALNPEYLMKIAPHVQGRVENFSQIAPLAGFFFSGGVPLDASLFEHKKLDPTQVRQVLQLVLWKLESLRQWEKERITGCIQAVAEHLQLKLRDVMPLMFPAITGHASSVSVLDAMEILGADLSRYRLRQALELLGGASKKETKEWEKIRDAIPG
How it was run: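 P. aeruginosa GluRS was expressed in E. coli Rosetta 2(DE3) from pET101 and Ni-NTA purified. Final mix: 50 mM Tris-HCl pH 7.5, 8 mM MgCl2, 1.25 mM ATP, 1 mM spermine, 1 mM DTT, 100 µM [3H]Glu, 0.1 µM enzyme. Compound (200–0.4 µM) preincubated 15 min ambient; E. coli tRNA (0.75 µM tRNAGlu) added; 1 h 37 °C; EDTA stop. Poly-L-lysine yttrium silicate SPA beads (citrate pH 2.0), 1 h RT, scintillation count.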

[2] = tested on: Streptococcus pneumonia (ATCC 49619); assay: Broth microdilution MIC; assay type: cell-based; conditions: Streptococcus pneumoniae, ATCC49619
[3] = tested on: Staphylococcus aureus (ATCC 29213); assay: Broth microdilution MIC; assay type: cell-based; conditions: ATCC29213
[4] = tested on: S. pneumoniae; assay: Time-kill study; assay type: cell-based, Streptococcus pneumoniae; conditions: 4x MIC
How it was run: (§1)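 Time-kill per CLSI M26-A, with compound at 4× MIC (broth microdilution MIC per CLSI M7-A7). Medium: Brain Heart Infusion or Trypticase Soy Broth, with or without 3% lysed horse blood. Viable counts by plating for CFU at 0, 2, 4, 6 and 24 h versus compound-free control cultures.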

[5] = tested on: S. aureus; assay: Time-kill study; assay type: cell-based, Staphylococcus aureus; conditions: 4x MIC
[6] = tested on: NIH/3T3 cells; assay: MTT in vitro cytotoxicity test; assay type: cell-based; conditions: 25–800 µg/mL, 24 h
[7] = target: T1, P. aeruginosa GluRS; assay: Binding mode assay; assay type: biochemical; conditions: for mode of inhibition with respect to ATP: IC50 at ATP 25-1000 µM, Glu 100 µM; for mode of inhibition with respect to Glu: IC50 at Glu 25-300 µM, ATP held constant
How it was run: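 IC50 by the same SPA aminoacylation assay, with 0.05 µM P. aeruginosa GluRS and compound at 200–0.4 µM final, preincubated 15 min RT. Started with E. coli tRNA (0.75 µM tRNAGlu), 1 h at 37 °C, EDTA stop. DMSO-only positive controls. ATP series 25–1000 µM at 100 µM Glu. Glu series 25–300 µM at constant saturating ATP. Sigmoidal dose–response fit; mode inferred from IC50 change versus substrate level.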

[8] = tested on: Enterococcus faecalis (ATCC 29212); assay: Broth microdilution MIC; assay type: cell-based; conditions: ATCC29212
[9] = tested on: E. faecalis; assay: Time-kill study; assay type: cell-based, Enterococcus faecalis; conditions: 4x MIC, 0-24 h
How it was run: as §1

CC1(C)SC(=S)N(/N=C/C=C/c2ccc([N+](=O)[O-])o2)C1N(O)C(=O)Nc1cccc(Cl)c1 (centres unmarked) [BT_04B09, 3-(3-chlorophenyl)-1-(5,5-dimethyl-3-{(E)-[(2E)-3-(5-nitrofuran-2-yl)prop-2-en-1-ylidene]amino}-2-thioxo-1,3-thiazolidin-4-yl)-1-hydroxyurea]
IC50 [1]: 24.9 µM | MIC [2]: 32 µg/mL (≈ 64.5 µM) | MIC [3]: 32 µg/mL (≈ 64.5 µM) | bacteriostatic or bactericidal ([4]; 0-24 h): bactericidal | inhibition of growth in time-kill ([4]; all times tested): completely | bacteriostatic or bactericidal ([5]; 0-24 h): bactericidal | regrowth in time-kill ([5]; at 24 h): some regrowth | cytotoxicity (MTT) [6]: not observed to be toxic | mode of inhibition with respect to ATP [7]: noncompetitive; also recorded: remain constant | mode of inhibition with respect to Glu [7]: competitive

O=C(Nc1ccc(-c2cc(C(F)(F)F)nn2-c2ccccc2)cc1)Nc1ccc(F)cc1F [BT_03F04, 1-(2,4-difluorophenyl)-3-{4-[1-phenyl-3-(trifluoromethyl)-1H-pyrazol-5-yl]phenyl}urea]
IC50 [1]: 21.9 µM | MIC [8]: 2 µg/mL (≈ 4.36 µM) | MIC [2]: 8 µg/mL (≈ 17.5 µM) | bacteriostatic or bactericidal [9]: bacteriostatic | decrease in colony-forming units (CFUs) compared to the control [9]: 2–3 log10 | bacteriostatic or bactericidal ([4]; 0-24 h): bacteriostatic | decrease in colony-forming units (CFUs) compared to the control ([4]; 0-24 h): 2–3 log10 | cytotoxicity (MTT) [6]: not observed to be toxic | mode of inhibition with respect to ATP [7]: noncompetitive | mode of inhibition with respect to Glu [7]: noncompetitive
